Results on 16 molecules are retold here after PubChem BioAssay.

A short description of experiment [1]: Her2 expression decrease, cell viability multiplex – SKBR3 breast tumor cells, AlphaScreen, ATP viability, primary screen (AID 461;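 active = Her2 level under about 52% in both replicate screens, with viability over 70% of control, limit read from the data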;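 for Her2 level: lower value means less Her2 protein in the cells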;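 for viability: percent of carrier control wells set as 100% viability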). Particulars: SKBR3 Her2 protein level, 18-24 h, measured here: SKBR3 viability, ATP luminescence, at 10 µM.
Experiment [2] concerns the target Receptor tyrosine-protein kinase erbB-2 (Homo sapiens) (UniProt P04626). Described as above. The note with it: 18-24 h, at 10 µM, stronger effect = lower value.
The nature of experiment [3]: reduced viability of SK-BR-3 breast cancer cells – cell-based, 24 h, human, pilot screen (AID 572;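 active = viability at or below 10% of carrier control in both of two separate runs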;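 note: compound exposure lasted between 18 and 24 h rather than exactly 24 h; 100% = carrier-treated control wells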). Particulars: SK-BR-3 viability, CellTiter-Glo luminescence, at 10 µM, stronger effect = lower value.
Experiment [4] is described as follows: HUVEC growth inhibition – cell-based, human, primary screen (AID 575;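 active = viability at or below 30% in both replicate assays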;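 note: 100% = median of untreated cell wells with 0.1% DMSO on each plate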). The note with it: HUVEC proliferation, CellTiter-Glo luminescence, 72 h; at 10 µM; stronger effect = lower value. The gist of the method:
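Test system – primary HUVEC, no more than 12 passages · Dosing – one dose, 10 µM final, 0.1% DMSO · Times – 72 h treatment at 37 °C · Measured by – ATP-based CellTiter-Glo luminescent read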

Experiment [5] is described as follows: H69AR cell proliferation blockers – human, duplicate replicates, primary screen (AID 580;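 active = viability at or under a set limit in both replicates, limit being median viability minus 3 SD, cut at about 48% in these data, passing the limit was not always enough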;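 note: 100% = mean luminescence of untreated wells and 0% = no signal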). The note with it: H69AR lung tumor cells viability, ATP luminescence, 72 h; at 10 µM; stronger effect = lower value.
Experiment [6] can be described thus: MRP1 drug-resistance reversers in H69AR cells – cell-based, doxorubicin co-treatment, pilot screen (AID 601;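 active = viability loss from added drug above about 55%, and viability with drug at most 40%, in both replicates, limit read from the data, passing the limit was not always enough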). The note with it: CellTiter-Glo, 72 h, at 10 µM; for differential viability (reversal): stronger effect = higher value.
Experiment [7] in a line: yeast transport mutant growth inhibition pilot in 384-well plates, post-Golgi transport modulator project (AID 636; in the data active = inhibition above about 31%). Particulars: absorbance 615 nm, about 18 h, stronger effect = higher value.
Experiment [8] is described as follows: growth suppression of yeast trafficking mutant, preliminary HTS, modulators of trafficking downstream of Golgi apparatus project, 1536-format plate, OD 615 nm (AID 637). Particulars: yeast transport mutant growth, absorbance 615 nm, 18 h; stronger effect = higher value.
Where [9] appears, read: H69AR cells + 2 uM doxorubicin, measured here: viability with 2 uM doxorubicin, stronger effect = lower value.
Where [10] appears, read: H69AR cells, compound alone cytotoxicity.

Active and inactive are the calls of the source. Cut-off read from the data, not from the text of the source, unless noted: active = inhibition above about 30%; inactive = the rest.

Sequence of Receptor tyrosine-protein kinase erbB-2 (Homo sapiens) (P04626 whole entry, looked up): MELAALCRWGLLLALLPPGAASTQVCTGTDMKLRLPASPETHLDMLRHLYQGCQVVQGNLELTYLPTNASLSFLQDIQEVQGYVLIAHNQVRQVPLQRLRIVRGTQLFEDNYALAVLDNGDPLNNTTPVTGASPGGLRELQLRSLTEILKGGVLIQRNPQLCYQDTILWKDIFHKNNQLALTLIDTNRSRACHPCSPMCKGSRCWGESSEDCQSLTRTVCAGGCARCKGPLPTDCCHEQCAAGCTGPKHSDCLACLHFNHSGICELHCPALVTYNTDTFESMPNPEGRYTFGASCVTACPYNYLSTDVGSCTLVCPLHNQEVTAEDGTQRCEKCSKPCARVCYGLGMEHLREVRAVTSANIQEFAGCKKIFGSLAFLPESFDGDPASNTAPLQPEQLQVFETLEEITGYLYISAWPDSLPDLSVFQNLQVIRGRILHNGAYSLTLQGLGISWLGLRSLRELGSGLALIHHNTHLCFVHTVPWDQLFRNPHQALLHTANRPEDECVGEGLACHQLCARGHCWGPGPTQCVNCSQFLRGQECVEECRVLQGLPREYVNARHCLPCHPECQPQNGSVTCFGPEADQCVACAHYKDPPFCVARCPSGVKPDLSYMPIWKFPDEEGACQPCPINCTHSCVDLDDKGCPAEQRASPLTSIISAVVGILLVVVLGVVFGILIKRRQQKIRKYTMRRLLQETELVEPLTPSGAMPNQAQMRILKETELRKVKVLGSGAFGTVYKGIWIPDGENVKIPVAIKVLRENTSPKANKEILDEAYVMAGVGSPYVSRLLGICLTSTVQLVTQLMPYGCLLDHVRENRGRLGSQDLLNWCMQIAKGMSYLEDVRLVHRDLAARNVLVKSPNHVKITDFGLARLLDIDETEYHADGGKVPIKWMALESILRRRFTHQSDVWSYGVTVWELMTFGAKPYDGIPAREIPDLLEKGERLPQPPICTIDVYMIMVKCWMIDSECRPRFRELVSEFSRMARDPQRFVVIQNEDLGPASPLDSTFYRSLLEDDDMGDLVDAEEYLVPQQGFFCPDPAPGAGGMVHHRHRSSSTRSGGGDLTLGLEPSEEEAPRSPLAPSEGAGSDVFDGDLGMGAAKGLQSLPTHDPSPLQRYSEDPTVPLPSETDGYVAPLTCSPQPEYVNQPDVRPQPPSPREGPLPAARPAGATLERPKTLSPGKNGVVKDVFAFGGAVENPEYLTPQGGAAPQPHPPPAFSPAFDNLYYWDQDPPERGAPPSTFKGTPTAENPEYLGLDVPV

For the molecule `CC(=O)Nc1ccc(OCC(O)CN2CCN(c3cccc(Cl)c3)CC2)cc1` (stereo not given), the viability in experiment [1] was 76.5%; in experiment [3], 76.5% (inactive); in experiment [4], 79.5% (inactive); in experiment [5], 88.4% (inactive); in experiment [6] (setting [9]), 81.5%; in experiment [6] (setting [10]), 88.4%. Besides, the Her2 level in experiment [2] is 82% (inactive). For the same molecule, the differential viability (reversal) in experiment [6] (H69AR cells + 2 uM doxorubicin) was 6.8% (inactive). For the same molecule, the inhibition in experiment [7] was -7.84% (inactive); in experiment [8] it was 5.74% (inactive).

Turning to `CCOC(=O)c1ccccc1NC(=O)Cn1cnc2c(cnn2-c2ccc(OC)cc2)c1=O`, the viability in experiment [1] is 89.5%; in experiment [3] it was 89.5% (inactive); in experiment [4], 81.4% (inactive); in experiment [5], 101% (inactive); in experiment [6] (setting [9]), 99.7%; in experiment [6] (setting [10]), 101%. Moreover, the Her2 level in experiment [2] is 91.5% (inactive). The differential viability (reversal) in experiment [6] (H69AR cells + 2 uM doxorubicin) is 1.5% (inactive). The inhibition in experiment [7] was -5.54% (inactive); in experiment [8] it was 1.83% (inactive).

In the case of `CCn1c(=O)cc(OCC(=O)NC2CCCCC2)c2ccccc21`, the viability in experiment [1] is 86%; in experiment [3] it was 86% (inactive); in experiment [4] it was 91.5% (inactive); in experiment [5] it was 87% (inactive); in experiment [6] (setting [9]) it was 77.5%; in experiment [6] (setting [10]), 87%. Moreover, the Her2 level in experiment [2] was 98.5% (inactive). In addition, in experiment [6] (H69AR cells + 2 uM doxorubicin), the differential viability (reversal) was 9.56% (inactive). Further, the inhibition was -0.77% (inactive) in experiment [7] and 0% (inactive) in experiment [8].

For `O=C(NC1CCCCC1)N(Cc1ccccc1)Cc1ccco1`, the viability in experiment [1] is 94.5%; in experiment [3], 94.5% (inactive); in experiment [4], 101% (inactive); in experiment [5], 100% (inactive); in experiment [6] (setting [9]), 97.3%; in experiment [6] (setting [10]) it was 100%. The Her2 level in experiment [2] was 98% (inactive). Besides, the differential viability (reversal) in experiment [6] (H69AR cells + 2 uM doxorubicin) was 3.09% (inactive). The inhibition in experiment [7] was 0.54% (inactive); in experiment [8], -3.11% (inactive).

In the case of `Cc1ccc2oc(-c3ccccc3C(=O)O)cc(=O)c2c1`, the viability in experiment [1] was 88.5%; in experiment [3] it was 88.5% (inactive); in experiment [4], 89.3% (inactive); in experiment [5], 101% (inactive); in experiment [6] (setting [9]), 103%; in experiment [6] (setting [10]) it was 101%. Further, the Her2 level in experiment [2] was 84.5% (inactive). In addition, in experiment [6] (H69AR cells + 2 uM doxorubicin), the differential viability (reversal) is -2.34% (inactive). Also, the figures for the inhibition in experiment [7] and in experiment [8] were -6.93% (inactive) and 6.07% (inactive), respectively.

With `C=CCn1c(=O)c2ccccc2n2c(SCC(=O)Nc3cc(C)on3)nnc12`, the viability in experiment [1] was 92.5%; in experiment [3] it was 92.5% (inactive); in experiment [4] it was 87% (inactive); in experiment [5], 98.3% (inactive); in experiment [6] (setting [9]) it was 87.7%; in experiment [6] (setting [10]), 98.3%. In experiment [2], the Her2 level was 89% (inactive). Also, in experiment [6] (H69AR cells + 2 uM doxorubicin), the differential viability (reversal) is 10.6% (inactive). Also, the inhibition was -3.65% (inactive) in experiment [7] and 1.75% (inactive) in experiment [8].

With `CN(C#N)c1nc(N2CCOCC2)nc(N2CCOCC2)n1`, the viability was 111% in experiment [1]; 111% (inactive) in experiment [3]; 81.7% (inactive) in experiment [4]; 92.8% (inactive) in experiment [5]; 89.5% in experiment [6] (setting [9]); 92.8% in experiment [6] (setting [10]). Besides, the Her2 level in experiment [2] was 120% (inactive). In experiment [6] (H69AR cells + 2 uM doxorubicin), the differential viability (reversal) is 3.22% (inactive). The inhibition was -1.22% (inactive) in experiment [7] and 6.35% (inactive) in experiment [8].

`CCCNC(=O)c1ccccc1NC(=O)CN(c1ccccc1OCC)S(C)(=O)=O`: the viability in experiment [1] was 87%; in experiment [3], 87% (inactive); in experiment [4], 112% (inactive); in experiment [5] it was 98.1% (inactive); in experiment [6] (setting [9]), 90.6%; in experiment [6] (setting [10]) it was 98.1%. The Her2 level in experiment [2] was 111% (inactive). For the same molecule, the differential viability (reversal) in experiment [6] (H69AR cells + 2 uM doxorubicin) was 7.5% (inactive). Moreover, the values for the inhibition in experiment [7] and in experiment [8] were -0.13% (inactive) and -2.33% (inactive), respectively.

In the case of `COc1cc(OC)c(NC(=O)c2ccco2)cc1Cl`, the viability was 121% in experiment [1]; 121% (inactive) in experiment [3]; 92.1% (inactive) in experiment [4]; 84.7% (inactive) in experiment [5]; 96.9% in experiment [6] (setting [9]); 84.7% in experiment [6] (setting [10]). In experiment [2], the Her2 level was 81.5% (inactive). In addition, the differential viability (reversal) in experiment [6] (H69AR cells + 2 uM doxorubicin) was -12.1% (inactive). The values for the inhibition in experiment [7] and in experiment [8] were -3.95% (inactive) and 0% (inactive), respectively.

`CC(C)COC(=O)N(C)c1ccc(C(O)(C(F)(F)F)C(F)(F)F)cc1`: the viability is 102% in experiment [1]; 102% (inactive) in experiment [3]; 93.1% (inactive) in experiment [4]; 89.8% (inactive) in experiment [5]; 86.4% in experiment [6] (setting [9]); 89.8% in experiment [6] (setting [10]). The Her2 level in experiment [2] was 95% (inactive). In experiment [6] (H69AR cells + 2 uM doxorubicin), the differential viability (reversal) is 3.42% (inactive). The inhibition in experiment [7] was -2.57% (inactive); in experiment [8], -8.57% (inactive).

In the case of `COCCCNC(=O)c1ccccc1NS(=O)(=O)c1ccc(C)cc1`, the viability was 91% in experiment [1]; 91% (inactive) in experiment [3]; 92.1% (inactive) in experiment [4]; 101% (inactive) in experiment [5]; 91.2% in experiment [6] (setting [9]); 101% in experiment [6] (setting [10]). Further, the Her2 level in experiment [2] was 98% (inactive). The differential viability (reversal) in experiment [6] (H69AR cells + 2 uM doxorubicin) was 9.35% (inactive). Besides, the inhibition was -4.27% (inactive) in experiment [7] and -5.24% (inactive) in experiment [8].

Take `O=C(c1cccs1)N1CCN=C1SCc1ccccc1`: the viability in experiment [1] was 120%; in experiment [3] it was 120% (inactive); in experiment [4], 60.8% (inactive); in experiment [5] it was 90.4% (inactive); in experiment [6] (setting [9]) it was 84.2%; in experiment [6] (setting [10]), 90.4%. In experiment [2], the Her2 level was 74.5% (inactive). In addition, the differential viability (reversal) in experiment [6] (H69AR cells + 2 uM doxorubicin) was 6.13% (inactive). Also, the values for the inhibition in experiment [7] and in experiment [8] were 3.51% (inactive) and -0.66% (inactive), respectively.

On to `CC(C)(C)OC(=O)N1CCC(C(=O)N2CCCCCC2)CC1`, for which the viability in experiment [1] was 94%; in experiment [3] it was 94% (inactive); in experiment [4] it was 102% (inactive); in experiment [5] it was 107% (inactive); in experiment [6] (setting [9]) it was 86.2%; in experiment [6] (setting [10]), 107%. Further, the Her2 level in experiment [2] is 87.5% (inactive). Moreover, in experiment [6] (H69AR cells + 2 uM doxorubicin), the differential viability (reversal) was 21.3% (inactive). Further, the inhibition was -1.71% (inactive) in experiment [7] and -6.36% (inactive) in experiment [8].

Consider `CC1CCN(CC(O)COC2CCC(C(C)(C)C)CC2)CC1` (stereo not given), for which the viability in experiment [1] was 82%; in experiment [3] it was 82% (inactive); in experiment [4] it was 73.8% (inactive); in experiment [5] it was 74.5% (inactive); in experiment [6] (setting [9]), 71.4%; in experiment [6] (setting [10]) it was 74.5%. The Her2 level in experiment [2] was 76% (inactive). In experiment [6] (H69AR cells + 2 uM doxorubicin), the differential viability (reversal) was 3.15% (inactive). For the same molecule, the inhibition in experiment [7] was 97.8% (active); in experiment [8], 84.4% (active).

Regarding `CN(C)/C=C(\C#N)c1nc2ccccc2[nH]1`, the viability is 85% in experiment [1]; 85% (inactive) in experiment [3]; 97.6% (inactive) in experiment [4]; 98% (inactive) in experiment [5]; 77% in experiment [6] (setting [9]); 98% in experiment [6] (setting [10]). Besides, the Her2 level in experiment [2] is 90% (inactive). Further, the differential viability (reversal) in experiment [6] (H69AR cells + 2 uM doxorubicin) is 20.9% (inactive). Besides, the results for the inhibition in experiment [7] and in experiment [8] were 2.37% (inactive) and -8.36% (inactive), respectively.

In the case of `O=C(CCNS(=O)(=O)c1ccc(Cl)cc1)NCc1ccccn1`, the viability was 97.5% in experiment [1]; 97.5% (inactive) in experiment [3]; 81.4% (inactive) in experiment [4]; 89.7% (inactive) in experiment [5]; 96.7% in experiment [6] (setting [9]); 89.7% in experiment [6] (setting [10]). Besides, in experiment [2], the Her2 level is 75.5% (inactive). The differential viability (reversal) in experiment [6] (H69AR cells + 2 uM doxorubicin) is -6.95% (inactive). For the same molecule, the inhibition in experiment [7] is -5.26% (inactive); in experiment [8], -1.83% (inactive).
